# Laboratory results taken from ChEMBL document CHEMBL1122710, “6-Methylangelicins: a new series of potential photochemotherapeutic agents for the treatment of psoriasis” (J Med Chem, 1984).
# Where “and” joins values, the source holds several entries; their conditions need not be identical. Identical values can stand only once. Calls of active or inactive are those of the source. The rule behind the calls is not given here.
# How the values were obtained:
# Nucleic Acid [1] = experiment: (§1) Compound was evaluated for the association constant to an isolated site of DNA; assay type: nucleic-acid assay; parameters: unit not given here; conditions: Bos taurus
# Nucleic Acid [2] = experiment: Compound was evaluated for the binding parameter by determining the number of nucleotides occluded by a bound angelicin (n); assay type: nucleic-acid assay; conditions: Bos taurus
# Nucleic Acid [3] = experiment: (§2) Compound was evaluated for the frequency of the binding site that is the number of molecules bound to every nucleotide (1/n); assay type: nucleic-acid assay; conditions: Bos taurus
# Nucleic Acid [4] = experiment: Compound was evaluated for the binding parameter by determining rate constant; assay type: nucleic-acid assay; conditions: Bos taurus
# Mus musculus = organism: Mus musculus; experiment: Compound was evaluated for 50% inhibition of DNA synthesis in Ehrlich ascites tumor cells by irradiation (365 nM) at 1.9 x 10e -5M incubated with [3H]thymidine at 37 degree C (p 0.05); assay type: functional
# Outline: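 Ehrlich ascites tumor cells (2×10^7 cells/mL in Hanks' solution) are irradiated on ice with the compound present, using an HPW 125 lamp at 20 cm. 2×10^6 cells are then pulsed with 1 μCi [3H]thymidine for 15 min at 37 °C. TCA-insoluble counts are taken as % of untreated controls, at least duplicates per dose. UV-A dose for 50% inhibition is derived by probit analysis.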
# [5] = Percentage of clearance of psoriatic lesions by the compound at dose of 8 J/cm e2 ultraviolet-A radiation; assay type: ADME, organism-based; conditions: in vivo
# Outline: (§3)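 Psoriasis patients, with 4×4 cm skin areas per treatment. Ethanolic solution (0.1% w/v) is applied topically to 5 μg/cm² and left to evaporate. After 20 min, the area is irradiated with a UV-A fluorescent PUVA lamp. Starting dose is 2.5 J/cm², increased up to 13 J/cm² by skin tolerance. Control areas get compound without UV-A, or UV-A alone.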
# [6] = Percentage of clearance of psoriatic lesions by the compound at dose of 9 J/cm e2 ultraviolet-A radiation; assay type: ADME, organism-based; conditions: in vivo; outline: as §3
# [7] = Percentage of clearance of psoriatic lesions by 8-methoxypsoralen (8-MOP) for comparison at dose of 8 J/cm e2 ultraviolet-A radiation; assay type: ADME, organism-based; conditions: in vivo; outline: as §3
# [8] = Percentage of clearance of psoriatic lesions by 8-methoxypsoralen (8-MOP) for comparison at dose of 9 J/cm e2 ultraviolet-A radiation; assay type: ADME, organism-based; conditions: in vivo; outline: as §3
# Homo sapiens [9] = organism: Homo sapiens; experiment: Number of treatments at dose of 8 J/cm e2 ultraviolet-A radiation; assay type: functional; outline: as §3
# Homo sapiens [10] = organism: Homo sapiens; experiment: Number of treatments at dose of 9 J/cm e2 ultraviolet-A radiation; assay type: functional; outline: as §3
# Homo sapiens [11] = organism: Homo sapiens; experiment: Pigmentation capacity at dose of 8 J/cm e2 ultraviolet-A radiation in patient; + = moderate; assay type: functional, organism-based; outline: as §3
# Homo sapiens [12] = organism: Homo sapiens; experiment: Pigmentation capacity at dose of 9 J/cm e2 ultraviolet-A radiation in patient; + = moderate; assay type: functional, organism-based; outline: as §3
# Homo sapiens [13] = organism: Homo sapiens; experiment: Erythema induction by the compound at dose of 8 J/cm e2 ultraviolet-A radiation in patient; - = absent; assay type: functional, organism-based; outline: as §3
# Homo sapiens [14] = organism: Homo sapiens; experiment: Erythema induction by the compound at dose of 9 J/cm e2 ultraviolet-A radiation in patient; - = absent; assay type: functional, organism-based; outline: as §3
# Bos taurus [15] = organism: Bos taurus; experiment: as §2
# Bos taurus [16] = organism: Bos taurus; experiment: as §1
# [17] = Percentage of clearance of psoriatic lesions by the compound at dose of 4 J/cm e2 ultraviolet-A radiation; assay type: ADME, organism-based; conditions: in vivo; outline: as §3
# [18] = Percentage of clearance of psoriatic lesions by the compound at dose of 6 J/cm e2 ultraviolet-A radiation; assay type: ADME, organism-based; conditions: in vivo; outline: as §3
# [19] = Percentage of clearance of psoriatic lesions by 8-methoxypsoralen (8-MOP) for comparison at dose of 10 J/cm e2 ultraviolet-A radiation; assay type: ADME, organism-based; conditions: in vivo; outline: as §3
# [20] = Percentage of clearance of psoriatic lesions by 8-methoxypsoralen (8-MOP) for comparison at dose of 6 J/cm e2 ultraviolet-A radiation; assay type: ADME, organism-based; conditions: in vivo; outline: as §3
# Homo sapiens [21] = organism: Homo sapiens; experiment: Number of treatments at dose of 10 J/cm e2 ultraviolet-A radiation; assay type: functional; outline: as §3
# Homo sapiens [22] = organism: Homo sapiens; experiment: Number of treatments at dose of 4 J/cm e2 ultraviolet-A radiation (patient); assay type: functional; outline: as §3
# Homo sapiens [23] = organism: Homo sapiens; experiment: (§4) Number of treatments at dose of 6 J/cm e2 ultraviolet-A radiation; assay type: functional; outline: as §3
# Homo sapiens [24] = organism: Homo sapiens; experiment: Pigmentation capacity at dose of 6 J/cm e2 ultraviolet-A radiation in patient; + = moderate; assay type: functional, organism-based; outline: as §3
# Homo sapiens [25] = organism: Homo sapiens; experiment: Erythema induction by the compound at dose of 10 J/cm e2 ultraviolet-A radiation in patient; - = absent; assay type: functional, organism-based; outline: as §3
# Homo sapiens [26] = organism: Homo sapiens; experiment: Erythema induction by the compound at dose of 4 J/cm e2 ultraviolet-A radiation in patient; - = absent; assay type: functional, organism-based; outline: as §3
# Homo sapiens [27] = organism: Homo sapiens; experiment: Erythema induction by the compound at dose of 6 J/cm e2 ultraviolet-A radiation in patient; - = absent; assay type: functional, organism-based; outline: as §3
# Homo sapiens [28] = organism: Homo sapiens; experiment: Pigmentation capacity of 8-methoxypsoralen (8-MOP) for comparison at dose of 10 J/cm e2 ultraviolet-A radiation in patient; +=moderate; assay type: functional, organism-based; outline: as §3
# Homo sapiens [29] = organism: Homo sapiens; experiment: Pigmentation capacity of 8-methoxypsoralen (8-MOP) for comparison at dose of 4 J/cm e2 ultraviolet-A radiation in patient; - = absent; assay type: functional, organism-based; outline: as §3
# Homo sapiens [30] = organism: Homo sapiens; experiment: Pigmentation capacity of 8-methoxypsoralen (8-MOP) for comparison at dose of 6 J/cm e2 ultraviolet-A radiation in patient; + = moderate; assay type: functional, organism-based; outline: as §3
# Homo sapiens [31] = organism: Homo sapiens; experiment: Pigmentation capacity of 8-methoxypsoralen (8-MOP) for comparison at dose of 8 J/cm e2 ultraviolet-A radiation in patient; +=moderate; assay type: functional, organism-based; outline: as §3
# Homo sapiens [32] = organism: Homo sapiens; experiment: as §4; assay type: functional; outline: as §3; remark: listed apart in the source
# [33] = Percentage of clearance of psoriatic lesions by the compound at dose of 10 J/cm e2 ultraviolet-A radiation; assay type: ADME, organism-based; conditions: in vivo; outline: as §3
# Homo sapiens [34] = organism: Homo sapiens; experiment: Erythema induction by 8-methoxypsoralen (8-MOP) for comparison at dose of 8 J/cm e2 ultraviolet-A radiation in patient, +=moderate; assay type: functional, organism-based; outline: as §3
compound,measurement,setting,value
Cc1cc(=O)oc2c1cc(C)c1occc12,K,Nucleic Acid [1],2990
same,Activity,Nucleic Acid [2],15.9
same,Activity,Nucleic Acid [3],0.063
same,Rate constant,Nucleic Acid [4],0.0523 min⁻¹
same,ID50,Mus musculus,4e+18 quanta
Cc1cc2ccc(=O)oc2c2c(C)coc12,Lesion_Clearance,[5],100%
same,Lesion_Clearance,[6],90%
same,Lesion_Clearance,[7],85%
same,Lesion_Clearance,[8],70%
same,K,Nucleic Acid [1],6300
same,Activity,Nucleic Acid [2],16.4
same,Activity,Nucleic Acid [3],0.061
same,Rate constant,Nucleic Acid [4],0.099 min⁻¹
same,Activity,Homo sapiens [9],15
same,Activity,Homo sapiens [10],15
same,Pigmentation capacity,Homo sapiens [11],moderate
same,Pigmentation capacity,Homo sapiens [12],moderate
same,Erythema induction,Homo sapiens [13],inactive
same,Erythema induction,Homo sapiens [14],inactive
same,ID50,Mus musculus,2.2e+18 quanta
Cc1cc2ccc(=O)oc2c2ccoc12,Activity,Bos taurus [15],0.048
same,K,Bos taurus [16],925
same,Activity,Nucleic Acid [2],20.8
same,Rate constant,Nucleic Acid [4],0.036 min⁻¹
same,ID50,Mus musculus,2.63e+19 quanta
Cc1cc2c(o1)c(C)c(C)c1ccc(=O)oc12,K,Nucleic Acid [1],3730
same,Activity,Nucleic Acid [2],14.3
same,Activity,Nucleic Acid [3],0.07
same,Rate constant,Nucleic Acid [4],0.023 min⁻¹
same,ID50,Mus musculus,3e+19 quanta
Cc1c(C)c2occc2c2oc(=O)ccc12,ID50,Mus musculus,3e+19 quanta
Cc1cc(=O)oc2c1cc(C)c1occ(C)c12,Lesion_Clearance,[17],95%
same,Lesion_Clearance,[18],100%
same,Lesion_Clearance,[5],100%
same,Lesion_Clearance,[19],90%
same,Lesion_Clearance,[20],80% and 85%
same,Lesion_Clearance,[7],75%
same,K,Nucleic Acid [1],10100
same,Activity,Nucleic Acid [2],11
same,Activity,Nucleic Acid [3],0.091
same,Rate constant,Nucleic Acid [4],0.133 min⁻¹
same,Activity,Homo sapiens [21],15
same,Activity,Homo sapiens [22],11
same,Activity,Homo sapiens [23],9
same,Activity,Homo sapiens [9],11
same,Pigmentation capacity,Homo sapiens [24],moderate
same,Erythema induction,Homo sapiens [25],inactive
same,Erythema induction,Homo sapiens [26],inactive
same,Erythema induction,Homo sapiens [27],inactive
same,Erythema induction,Homo sapiens [13],inactive
same,Pigmentation capacity,Homo sapiens [28],moderate
same,Pigmentation capacity,Homo sapiens [29],inactive
same,Pigmentation capacity,Homo sapiens [30],moderate
same,Pigmentation capacity,Homo sapiens [31],moderate
same,Activity,Homo sapiens [32],9
same,ID50,Mus musculus,6e+16 quanta
same,Lesion_Clearance,[33],90%
same,Erythema induction,Homo sapiens [34],moderate
COc1c2occc2cc2ccc(=O)oc12 [METHOXSALEN],K,Nucleic Acid [1],736
same,Activity,Nucleic Acid [2],7.81
same,Activity,Nucleic Acid [3],0.128
same,Rate constant,Nucleic Acid [4],0.031 min⁻¹
same,ID50,Mus musculus,1.38e+19 quanta
Cc1cc2c(o1)c(C)cc1ccc(=O)oc12,K,Nucleic Acid [1],1980
same,Activity,Nucleic Acid [2],12.8
same,Activity,Nucleic Acid [3],0.078
same,Rate constant,Nucleic Acid [4],0.03 min⁻¹
same,ID50,Mus musculus,1.19e+19 quanta
Cc1cc2c(o1)c(C)cc1c(C)cc(=O)oc12,K,Nucleic Acid [1],3310
same,Activity,Nucleic Acid [2],22.2
same,Activity,Nucleic Acid [3],0.045
same,Rate constant,Nucleic Acid [4],0.0702 min⁻¹
same,ID50,Mus musculus,3.87e+18 quanta
O=c1ccc2ccc3occc3c2o1 [ANGELICIN],K,Nucleic Acid [1],560
same,Activity,Nucleic Acid [2],15.9
same,Activity,Nucleic Acid [3],0.063
same,Rate constant,Nucleic Acid [4],0.011 min⁻¹
same,ID50,Mus musculus,2.5e+19 quanta
